The values that follow come from ChEMBL document CHEMBL1151920, “Synthesis and biological evaluation of penem inhibitors of bacterial signal peptidase” (Bioorg Med Chem Lett, 2009).

Test [1] has as its system Staphylococcus epidermidis. The experiment in a line: Antibacterial activity against Staphylococcus epidermidis RP62A after 18 hrs by liquid dilution method. It is filed as functional. The procedure, abridged:
(§1)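 Broth microdilution MIC. Compounds 2-fold serially diluted in cation-adjusted Mueller–Hinton broth. Bacteria grown to 10^8 cfu/mL, then inoculated at a final 5 × 10^5 cells/mL. Incubated 37 °C, 18 h. MIC taken as the lowest concentration giving no visible growth. E. coli ATCC25922 was tested in the presence of polymyxin B as permeabilizing agent.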

For another test, the system named is Escherichia coli. Nature of the test: Antibacterial activity against permeabilizing agent polymyxin B-treated Escherichia coli ATCC 25922 after 18 hrs by liquid dilution method. It counts as functional. To be noted: ATCC 25922, 18 h. The procedure, abridged: as §1
Test [2] concerns Staphylococcus aureus. The experiment in a line: Antibacterial activity against Staphylococcus aureus 8325 after 18 hrs by liquid dilution method. It is filed as functional. To be noted: Staphylococcus aureus, 8325, 18 h. Summed up: as §1
Test [3] has as its system Staphylococcus aureus. The experiment in a line: Antibacterial activity against methicillin-resistant Staphylococcus aureus USA300 after 18 hrs by liquid dilution method. To be noted: USA300, 18 h. It counts as functional.
Another test addresses Signal peptidase I (Escherichia coli K-12, UniProt P00803). Nature of the test: Inhibition of Escherichia coli signal peptidase.

≈ marks a conversion by molar mass, not a printed value.

Signal peptidase I, sequence (P00803 whole entry): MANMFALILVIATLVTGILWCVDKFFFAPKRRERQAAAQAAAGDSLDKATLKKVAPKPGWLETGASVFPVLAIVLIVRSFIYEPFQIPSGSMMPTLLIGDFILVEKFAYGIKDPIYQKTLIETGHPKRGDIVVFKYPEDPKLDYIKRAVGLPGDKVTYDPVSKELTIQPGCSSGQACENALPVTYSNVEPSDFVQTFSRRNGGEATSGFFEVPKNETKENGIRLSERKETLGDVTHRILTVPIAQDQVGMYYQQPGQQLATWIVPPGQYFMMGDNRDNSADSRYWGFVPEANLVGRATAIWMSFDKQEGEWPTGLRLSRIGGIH

Usually MIC stands for the least concentration at which growth counts as inhibited. The low end stands for inhibition by little substance, the high end for a need for much substance. Turning to `CC(=O)N[C@@H](C)C(=O)O[C@H](C)[C@H]1C(=O)N2C(C(=O)OCc3ccc([N+](=O)[O-])cc3)=CS[C@@H]12`, the MIC (in test [1]; against Escherichia coli; in the test on Staphylococcus aureus [2]; in the test with Staphylococcus aureus [3]) was more than 200 µg/mL throughout.

As to `CC(C)C(=O)O[C@H](C)[C@H]1C(=O)N2C(C(=O)OCc3ccc([N+](=O)[O-])cc3)=CS[C@@H]12`, the MIC in test [1] is 50 µg/mL (≈ 119 µM); against Escherichia coli it was more than 200 µg/mL; in the test on Staphylococcus aureus [2], more than 200 µg/mL; against Staphylococcus aureus [3], more than 200 µg/mL.

Take `COCO[C@H](C)[C@H]1C(=O)N2C(C(=O)OCc3ccc([N+](=O)[O-])cc3)=CS[C@@H]12`: the MIC in test [1] is 50 µg/mL (≈ 127 µM); with Escherichia coli, more than 200 µg/mL; in the test on Staphylococcus aureus [2] it was more than 200 µg/mL; in the test with Staphylococcus aureus [3] it was more than 200 µg/mL.

Consider `CCOCO[C@H](C)[C@H]1C(=O)N2C(C(=O)OCc3ccc([N+](=O)[O-])cc3)=CS[C@@H]12`, for which the MIC in test [1] was 50 µg/mL (≈ 122 µM); in the test on Escherichia coli, more than 200 µg/mL; with Staphylococcus aureus [2], more than 200 µg/mL; with Staphylococcus aureus [3], more than 200 µg/mL.

In the case of `COCCOCO[C@H](C)[C@H]1C(=O)N2C(C(=O)OCc3ccc([N+](=O)[O-])cc3)=CS[C@@H]12`, the MIC in test [1] is 100 µg/mL (≈ 228 µM); against Escherichia coli, more than 200 µg/mL; in the test on Staphylococcus aureus [2], 200 µg/mL (≈ 456 µM); against Staphylococcus aureus [3], more than 200 µg/mL.

Turning to `C[C@@H](O)[C@H]1C(=O)N2C(C(=O)OCc3ccc([N+](=O)[O-])cc3)=CS[C@@H]12`, the minimal inhibitory concentration (MIC) is 50 µg/mL (≈ 143 µM) in test [1], more than 200 µg/mL against Escherichia coli, 200 µg/mL (≈ 571 µM) in the test with Staphylococcus aureus [2] and more than 200 µg/mL against Staphylococcus aureus [3].

As to `CC(=O)O[C@H](C)[C@H]1C(=O)N2C(C(=O)OCc3ccc([N+](=O)[O-])cc3)=CS[C@@H]12`, the MIC in test [1] is 100 µg/mL (≈ 255 µM); against Escherichia coli it was more than 200 µg/mL; against Staphylococcus aureus [2], more than 200 µg/mL; with Staphylococcus aureus [3], more than 200 µg/mL.

Broadly, the IC50 is the concentration needed to halve the response being measured. Read a low IC50 as greater potency in that assay. Compound `C[C@@H](O)[C@H]1C(=O)N2C(C(=O)O)=CS[C@@H]12` came in with an IC50 against Signal peptidase I of 180 nM.

Turning to `CC(=O)N[C@H](C(=O)O[C@H](C)[C@H]1C(=O)N2C(C(=O)OCc3ccc([N+](=O)[O-])cc3)=CS[C@@H]12)C(C)C`, the MIC (in test [1]; with Escherichia coli; in the test with Staphylococcus aureus [2]; against Staphylococcus aureus [3]) was more than 200 µg/mL throughout.

With `CCCC(=O)O[C@H](C)[C@H]1C(=O)N2C(C(=O)OCc3ccc([N+](=O)[O-])cc3)=CS[C@@H]12`, the MIC is 100 µg/mL (≈ 238 µM) in test [1], more than 200 µg/mL against Escherichia coli, more than 200 µg/mL in the test on Staphylococcus aureus [2] and more than 200 µg/mL against Staphylococcus aureus [3].

As for `CCC(=O)O[C@H](C)[C@H]1C(=O)N2C(C(=O)OCc3ccc([N+](=O)[O-])cc3)=CS[C@@H]12`, the MIC in test [1] is 100 µg/mL (≈ 246 µM); against Escherichia coli, more than 200 µg/mL; in the test on Staphylococcus aureus [2], more than 200 µg/mL; in the test on Staphylococcus aureus [3], more than 200 µg/mL.

Consider `CC(=O)NCC(=O)O[C@H](C)[C@H]1C(=O)N2C(C(=O)OCc3ccc([N+](=O)[O-])cc3)=CS[C@@H]12`, for which the MIC (in test [1]; with Escherichia coli; against Staphylococcus aureus [2]; in the test with Staphylococcus aureus [3]) was more than 200 µg/mL in each case.

Regarding `CC(C)CC(=O)O[C@H](C)[C@H]1C(=O)N2C(C(=O)OCc3ccc([N+](=O)[O-])cc3)=CS[C@@H]12`, the MIC in test [1] is 100 µg/mL (≈ 230 µM); against Escherichia coli it was more than 200 µg/mL; in the test on Staphylococcus aureus [2], more than 200 µg/mL; against Staphylococcus aureus [3], more than 200 µg/mL.

As to `CC[C@H](C)[C@H](NC(C)=O)C(=O)O[C@H](C)[C@H]1C(=O)N2C(C(=O)OCc3ccc([N+](=O)[O-])cc3)=CS[C@@H]12`, the MIC (in test [1]; in the test with Escherichia coli; against Staphylococcus aureus [2]; in the test with Staphylococcus aureus [3]) was more than 200 µg/mL each time.

As to `CCNC(=O)O[C@H](C)[C@H]1C(=O)N2C(C(=O)OCc3ccc([N+](=O)[O-])cc3)=CS[C@@H]12`, the MIC in test [1] was 100 µg/mL (≈ 237 µM); in the test with Escherichia coli, more than 200 µg/mL; against Staphylococcus aureus [2], more than 200 µg/mL; against Staphylococcus aureus [3] it was 100 µg/mL (≈ 237 µM).

For `CC(C)NC(=O)O[C@H](C)[C@H]1C(=O)N2C(C(=O)OCc3ccc([N+](=O)[O-])cc3)=CS[C@@H]12`, the MIC in test [1] is 100 µg/mL (≈ 230 µM); against Escherichia coli, more than 200 µg/mL; in the test on Staphylococcus aureus [2] it was more than 200 µg/mL; in the test on Staphylococcus aureus [3], 100 µg/mL (≈ 230 µM).
